Experimental data: publication PMC11387586 (Pharmacology Research & Perspectives, 2024)
Values joined by “and” are separate entries in the source; they are usually repeats but may differ in a detail not shown here. Equal entries are not always repeated.

Key:
[1] = Plasma pharmacokinetics of aficamten, M1a and M1b; assay type: in vivo, human
How it was run: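 About 3 mL K2EDTA blood was drawn predose and at 0.25–48 h, then every 24 h. Plasma was spun at about 2000G for 10 min at 4°C and stored at −20°C. Validated LC-MS/MS: parent on C18 with 10 mM ammonium acetate/acetonitrile gradient; M1a/M1b on a chiral column with 30:70 acetonitrile:10 mM ammonium acetate. Non-compartmental analysis gave Cmax, tmax, t1/2, AUCs, CL/F and Vz/F.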

[2] = Total radioactivity in plasma and whole blood; assay type: in vivo, human; conditions: for Total radioactivity t1/2 / Total radioactivity tmax: median (range)
How it was run: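 About 4 mL K2EDTA blood was drawn at the PK time points. […] Counting ran at least 5 min with quench correction, in duplicate where possible. LLOQ was 9.57 ng equivalents/g for blood and 6.86 for plasma. Non-compartmental analysis; tmax and t1/2 given as median (range), others as geometric mean.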

Safety assessments = assay type: in vivo, human; conditions: single oral 20 mg
How it was run: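 After one [14C] 20 mg oral dose, eight healthy men were monitored for vital signs, 12-lead ECG, clinical chemistry, haematology, urinalysis and adverse events at several time points. They stayed confined until at least Day 19 or until discharge criteria were met. A follow-up phone call came 7–9 days after discharge.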

[3] = Metabolite profiling of urine; assay type: in vivo, human; conditions: pooled urine
How it was run: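 Urine was pooled per participant into 0–336, 0–384 and 0–432 h pools (0.03–0.08% of each sample weight) and counted by LSC. Radiochromatograms came from LC-HRMS fractions. Chiral separation of M1a and M1b used a […] pool. Identification cut-off was 1% of dose; quantitation limit was 1% of run and 10 cpm peak height. % of dose = (% radioactivity in peak/100) × % of dose in sample.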

[4] = test system: naive rat intestinal contents; conditions: anaerobic conditions; cited from earlier work
[5] = oral dose, cited from earlier work
[6] = Metabolite profiling of plasma; assay type: in vivo, human; conditions: pooled samples 2 to 264 h
How it was run: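 Plasma taken at 2, 4, 12, 24, 72, 120, 168 and 264 h was pooled across participants by time point, in proportion to weight (1.2–2.5 g each), then counted by LSC. LC-HRMS profiling used fraction radioactivity counts. For chiral M1a/M1b separation, a 2–264 h pool ran on a cellulose column with reverse-phase gradient, 0.6 mL/min, over 15 min. Exposure = component AUC0-t / total radioactivity AUC0-t × 100.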

[7] = Mass balance: radioactive dose recovered in urine and feces; assay type: in vivo, human; conditions: for Cumulative percent of radioactive dose recovered: urine
How it was run: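 8 healthy men each got one [14C]-labelled 20 mg oral capsule (about 100 μCi) with 240 mL water after a fast of at least 10 h. Urine was collected at 0–4, 4–8, 8–12 and 12–24 h, then every 24 h; feces every 24 h, homogenised in about 20:80 acetonitrile:water. Urine was counted directly by LSC; fecal homogenate was combusted first. Samples ran in duplicate. Collection continued until discharge criteria were met.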

[8] = cited from earlier work
[9] = Urinary excretion of aficamten, M1a and M1b; assay type: in vivo; conditions: human, urine, oral, 20 mg, renal clearance (CLR), geometric mean
How it was run: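 Urine was collected predose, at 0–4, 4–8, 8–12 and 12–24 h, then every 24 h until discharge. Isopropyl alcohol equal to 20% of void mass was added, pools were kept at 4°C, and aliquots were frozen at −20°C. Urinary excretion of parent and M1a/M1b (fe0-tlast) and renal clearance came from non-compartmental analysis, given as geometric means.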

[10] = Metabolite profiling of feces; assay type: in vivo, human; conditions: pooled feces
How it was run: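 Feces from single oral 20 mg (about 100 μCi) [14C] dosing was homogenised in about 20:80 acetonitrile:water. Metabolites were profiled by LC-HRMS with radioactivity counted in collected fractions. Identification cut-off was 1% of dose; quantitation limit was 1% of run and 10 cpm peak height. % of dose = (% radioactivity in peak/100) × % of dose in sample.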

[11] = cited from earlier work; remark: listed apart in the source
[12] = whole blood, geometric mean (CV%)

## CCc1nc(-c2ccc3c(c2)CC[C@H]3NC(=O)c2cnn(C)c2)no1 [Aficamten]
[1]; human, po, 20 mg
  Tmax: 2 h
  Vd/F: 690 L
[1]; human, po, 20 mg, AUC0‐inf, single oral 20 mg, geometric mean (CV%)
  AUC: 4440 ng·h/mL
[1]; human, po, 20 mg, AUC0‐tlast, single oral 20 mg, geometric mean (CV%)
  AUC: 4120 ng·h/mL
[1]; human, po, 20 mg, Cmax, single oral 20 mg, geometric mean (CV%)
  Cmax: 61.8 ng/mL
[1]; human, po, 20 mg, t1/2, plasma, single oral 20 mg, median (range)
  half-life: 99.6 h
[1]; single oral 20 mg, geometric mean (CV%)
  CL/F: 4.50 (32.1) L/h
[1]; single oral 20 mg, geometric mean (CV%), listed as aficamten
  CL/F: 4.50 L/h
[2]; geometric mean
  ratio of plasma analyte to plasma total radioactivity, AUC0‐inf: 0.290
  ratio of total radioactivity in whole blood: plasma based on AUC0‐inf: 0.566
[2]; plasma, geometric mean (CV%)
  Total radioactivity Cmax: 111 (43.2) ng/mL
[2]; plasma
  Total radioactivity t1/2: 98.2 (80.1–230) h
  Total radioactivity tmax: 3.50 (1.00–6.00) h
[2]; [12]
  Total radioactivity AUC0‐inf: 8660 (23.7) h.ng/mL
  Total radioactivity AUC0‐tlast: 5710 (38.5) h.ng/mL
  Total radioactivity Cmax: 66.7 (44.9) ng/mL
[2]; whole blood
  Total radioactivity t1/2: 100 (86.2–171) h
  Total radioactivity tmax: 4.50 (1.00–16.0) h
Safety assessments; 8 healthy male participants
  tolerability: well tolerated
Safety assessments; 8 participants
  changes in vital signs, ECG measurements, laboratory values: no clinically significant changes in vital signs, ECG measurements, or laboratory values
  deaths, serious AEs, AEs leading to discontinuation: no deaths, and serious AEs or any AEs leading to discontinuation
  participants with an AE (diarrhea, mild, not considered related to treatment): 12.5%
[3]
  Percent of radioactive dose in urine: No unchanged aficamten was recovered
[4]
  fate on incubation with rat intestinal contents: completely cleared
[5]; bile duct cannulated rats
  percent of the [^14C]aficamten radioactive dose in bile: trace level
[5]; intact rats
  percent of the [^14C]aficamten radioactive dose in feces: lack of detection
[5]; rat
  radioactive dose excreted by the hepatobiliary route: approximately 90%
  radioactive dose excreted in urine: approximately 8%
[6]
  AUC0‐t % of total radioactivity AUC0‐t: 19.8%
[6]; listed as aficamten
  AUC0‐t % of total radioactivity AUC0‐t: approximately 19.8%
[7]; based on recovery data
  fraction of dose absorbed: at least 0.95
[7]; urine and feces combined, by 336 h postdose
  mean recovery of radiolabeled material: 85.0%
[7]; urine and feces combined, end of sampling period (600 h)
  overall mean recovery of radioactivity in urine and feces: 89.7%
[7]; 0–96 h, individual subject
  Cumulative percent of radioactive dose recovered: 24.1% and 8.99% and 16.2% and 13.5% and 11.2% and 17.7% and 18.3% and 14.0%
[7]; 0–96 h, mean
  Cumulative percent of radioactive dose recovered: 15.5%
[7]; 0–120 h, individual subject
  Cumulative percent of radioactive dose recovered: 27.4% and 11.2% and 18.0% and 15.7% and 13.7% and 20.5% and 21.1% and 16.4%
[7]; 0–120 h, mean
  Cumulative percent of radioactive dose recovered: 18.0%
[7]; 0–144 h, individual subject
  Cumulative percent of radioactive dose recovered: 31.3% and 13.3% and 20.8% and 17.1% and 15.7% and 22.2% and 23.6% and 18.7%
[7]; 0–144 h, mean
  Cumulative percent of radioactive dose recovered: 20.3%
[7]; 0–168 h, individual subject
  Cumulative percent of radioactive dose recovered: 34.3% and 14.7% and 22.3% and 18.2% and 17.5% and 24.1% and 25.7% and 20.7%
[7]; 0–168 h, mean
  Cumulative percent of radioactive dose recovered: 22.2%
[7]; 0–192 h, individual subject
  Cumulative percent of radioactive dose recovered: 36.9% and 16.1% and 23.8% and 19.2% and 18.6% and 25.5% and 27.2% and 22.3%
[7]; 0–192 h, mean
  Cumulative percent of radioactive dose recovered: 23.7%
[7]; 0–216 h, individual subject
  Cumulative percent of radioactive dose recovered: 38.9% and 17.6% and 25.3% and 20.3% and 19.9% and 26.6% and 28.6% and 23.8%
[7]; 0–216 h, mean
  Cumulative percent of radioactive dose recovered: 25.1%
[7]; 0–240 h, individual subject
  Cumulative percent of radioactive dose recovered: 40.8% and 18.6% and 27.2% and 21.3% and 20.8% and 27.7% and 29.6% and 25.2%
[7]; 0–240 h, mean
  Cumulative percent of radioactive dose recovered: 26.4%
[7]; 0–264 h, individual subject
  Cumulative percent of radioactive dose recovered: 42.5% and 19.7% and 28.6% and 21.9% and 21.6% and 28.5% and 30.6% and 26.2%
[7]; 0–264 h, mean
  Cumulative percent of radioactive dose recovered: 27.5%
[7]; 0–288 h, individual subject
  Cumulative percent of radioactive dose recovered: 43.8% and 20.5% and 29.9% and 22.5% and 22.0% and 29.3% and 31.2% and 27.1%
[7]; 0–288 h, mean
  Cumulative percent of radioactive dose recovered: 28.3%
[7]; 0–312 h, individual subject
  Cumulative percent of radioactive dose recovered: 44.8% and 20.9% and 30.6% and 22.9% and 22.4% and 30.0% and 31.8% and 27.8%
[7]; 0–312 h, mean
  Cumulative percent of radioactive dose recovered: 28.9%
[7]; 0–336 h, individual subject
  Cumulative percent of radioactive dose recovered: 45.7% and 21.8% and 31.4% and 23.2% and 22.7%
[7]; 0–336 h, mean
  Cumulative percent of radioactive dose recovered: 29.5%
[8]
  PK parameters in moderate hepatic impairment versus normal hepatic function: generally comparable
[9]
  CL renal: 0.0438 mL/min
[10]
  Percent of radioactive dose in feces: 5.07%
[10]; listed as aficamten
  Percent of radioactive dose in feces: approximately 5.07%
[11]
  effect of food on absorption: did not affect the extent of aficamten absorption
[11]; multiple doses
  time to steady state concentrations: ≤ 2 weeks
